Screening results deposited in PubChem by several laboratories.
The list is not random: actives were taken first. Their share in the collection is about 5.8%.
PLK1 inh = human PLK1 kinase inhibitors, primary screen, biochemical, TR-FRET. Serine/threonine-protein kinase PLK1 (Homo sapiens), P53350. recombinant PLK1 kinase, TR-FRET peptide phosphorylation. inhibition, % at 10 µM. 97,000 tested, 0.53% active. AID 619, 2007;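 active = inhibition of 50% or more in the single-concentration screen; inactive = inhibition below 50%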
Rev-RRE block = HIV-1 Rev-RRE binding inhibitors, primary screen, biochemical, FRET, protein-RNA interaction; P05866; Rev peptide-RRE RNA binding; inhibition, % at 8 µM; 97,000 tested, 0.79% active;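 active = inhibition above the screen-wide mean plus 3 SD, cut at about 35% in these data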
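System: Cy5-labelled duplex RRE RNA binding fluorescein-labelled HIV Rev peptide; Signal: fluorescein-to-Cy5 FRET, 480 nm excitation; Also added: labelled Rev peptide; Compound: one concentration, 8 µM nominal; Buffer or medium: HEPES pH 7.5 salt buffer with EDTA; Read-out: % inhibition of FRET ratio versus controls; Schedule: 5 min preincubation and 15 min binding, 25 °C.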
FAK blocker = FAK kinase inhibitors, primary screen, biochemical; Focal adhesion kinase 1 (Homo sapiens), Q05397; biochemical FAK kinase activity assay; inhibition, %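 (tested at 7 µM)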; 97,000 tested, 0.84% active; AID 727, 2007; in the data active = inhibition above about 19%
PTK2B oligo ant = antagonists of Pyk2 self-association, primary screen, Q293 cells, FERM NanoBiT luminescence, HTS. hits give low values. z-score (the deposit names both 25 µM and 10 µM). 99,000 tested, 0.83% active. AID 1347419, 2020;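 active = Z-score of -3 or lower, scaled per plate to the spread of control and sample wells; inactive = z-score above -3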;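 also: negative z-score means lost luminescence so less FERM oligomerization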
Cav32 inh = Cav3.2 calcium influx blockers – cell-based, Fluo-4 calcium fluorescence, FDSS, MLSMR library, primary screen | Cav3.2-expressing cells; hits give low values | B-score at 10 µM | 100,000 tested, 4% active | AID 449739, 2010;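 active = single-dose well whose peak fluorescence ratio is a statistical outlier from its plate by either plate-standardised score or position-corrected B-score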
Target sequence (O95180 whole entry, looked up): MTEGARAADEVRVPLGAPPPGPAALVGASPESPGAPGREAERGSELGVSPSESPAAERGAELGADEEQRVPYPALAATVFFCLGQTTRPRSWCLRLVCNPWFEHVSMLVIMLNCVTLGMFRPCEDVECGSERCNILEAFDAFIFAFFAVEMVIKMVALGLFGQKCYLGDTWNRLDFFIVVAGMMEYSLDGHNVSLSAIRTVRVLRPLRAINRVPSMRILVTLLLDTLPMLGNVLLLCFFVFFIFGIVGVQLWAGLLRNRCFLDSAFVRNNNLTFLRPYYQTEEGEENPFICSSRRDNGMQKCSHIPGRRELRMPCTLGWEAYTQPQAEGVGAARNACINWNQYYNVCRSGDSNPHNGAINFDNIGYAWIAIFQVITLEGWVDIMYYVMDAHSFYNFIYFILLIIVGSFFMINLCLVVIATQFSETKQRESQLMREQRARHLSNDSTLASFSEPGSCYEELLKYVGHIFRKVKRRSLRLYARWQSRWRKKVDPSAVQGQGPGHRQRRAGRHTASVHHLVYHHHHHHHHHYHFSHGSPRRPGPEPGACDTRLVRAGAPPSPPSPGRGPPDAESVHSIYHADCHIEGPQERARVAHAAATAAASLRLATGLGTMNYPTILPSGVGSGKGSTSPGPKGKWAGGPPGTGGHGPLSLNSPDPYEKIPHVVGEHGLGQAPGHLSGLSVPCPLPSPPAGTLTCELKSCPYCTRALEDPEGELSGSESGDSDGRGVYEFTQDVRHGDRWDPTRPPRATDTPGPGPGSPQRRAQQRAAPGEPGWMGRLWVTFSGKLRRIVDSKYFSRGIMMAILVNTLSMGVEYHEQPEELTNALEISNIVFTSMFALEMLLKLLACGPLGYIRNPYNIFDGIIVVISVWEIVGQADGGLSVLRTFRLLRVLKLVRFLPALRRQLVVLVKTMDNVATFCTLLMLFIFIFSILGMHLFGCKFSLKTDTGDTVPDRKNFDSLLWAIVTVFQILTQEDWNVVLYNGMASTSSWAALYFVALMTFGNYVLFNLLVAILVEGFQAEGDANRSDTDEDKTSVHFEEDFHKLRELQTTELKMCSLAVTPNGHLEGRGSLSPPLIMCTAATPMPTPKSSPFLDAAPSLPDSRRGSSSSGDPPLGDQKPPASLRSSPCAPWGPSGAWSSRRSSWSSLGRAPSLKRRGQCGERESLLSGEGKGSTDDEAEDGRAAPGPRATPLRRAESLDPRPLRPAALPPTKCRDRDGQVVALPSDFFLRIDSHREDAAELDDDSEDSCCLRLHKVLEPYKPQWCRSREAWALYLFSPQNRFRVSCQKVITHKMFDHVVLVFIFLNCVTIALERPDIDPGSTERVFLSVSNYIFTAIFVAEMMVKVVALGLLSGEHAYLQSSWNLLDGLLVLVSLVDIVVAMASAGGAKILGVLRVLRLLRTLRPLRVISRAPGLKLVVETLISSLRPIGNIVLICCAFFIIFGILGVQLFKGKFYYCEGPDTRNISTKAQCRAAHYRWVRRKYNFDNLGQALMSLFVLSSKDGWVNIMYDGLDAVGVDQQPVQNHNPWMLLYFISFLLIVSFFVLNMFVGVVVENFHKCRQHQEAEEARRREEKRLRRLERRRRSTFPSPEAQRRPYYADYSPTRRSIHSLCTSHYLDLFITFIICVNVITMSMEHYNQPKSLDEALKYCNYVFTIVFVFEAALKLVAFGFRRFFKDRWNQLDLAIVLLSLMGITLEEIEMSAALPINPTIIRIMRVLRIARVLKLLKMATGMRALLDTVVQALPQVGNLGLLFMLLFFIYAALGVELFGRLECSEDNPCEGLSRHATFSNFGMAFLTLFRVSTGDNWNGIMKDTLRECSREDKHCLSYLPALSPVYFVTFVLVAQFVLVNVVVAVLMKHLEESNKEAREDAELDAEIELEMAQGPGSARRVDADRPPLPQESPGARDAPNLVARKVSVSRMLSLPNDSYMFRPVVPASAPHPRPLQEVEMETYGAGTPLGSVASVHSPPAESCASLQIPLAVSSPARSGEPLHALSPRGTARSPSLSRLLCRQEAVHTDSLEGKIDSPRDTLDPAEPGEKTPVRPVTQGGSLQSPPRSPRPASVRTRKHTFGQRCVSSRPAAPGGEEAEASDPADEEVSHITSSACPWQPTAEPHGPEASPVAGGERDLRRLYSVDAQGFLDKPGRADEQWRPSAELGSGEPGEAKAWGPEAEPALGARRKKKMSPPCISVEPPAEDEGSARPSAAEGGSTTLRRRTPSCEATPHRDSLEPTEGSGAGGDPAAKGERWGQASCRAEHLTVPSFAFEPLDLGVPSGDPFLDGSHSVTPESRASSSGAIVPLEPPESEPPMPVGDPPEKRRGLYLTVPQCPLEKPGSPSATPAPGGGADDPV
PLK1 PBD inh = Plk1 polo box domain binding inhibitors, primary screen, biochemical, fluorescence polarization; 97,000 tested, 0.13% active; Plk1 PBD phosphopeptide binding; inhibition, %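 (tested at about 20 µM)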; Serine/threonine-protein kinase PLK1 (Homo sapiens), P53350; in the data active = inhibition above about 34%, passing the limit was not always enough
Numbers stand for hits; 0 = inactive; - = no result given.

SMILES	PLK1 inh	Rev-RRE block	FAK blocker	PTK2B oligo ant	Cav32 inh	PLK1 PBD inh
COc1cccc(N2CCN(CC(=O)Nc3nnc(-c4ccccc4)s3)CC2)c1	0	0	0	0	-5.17	0
CC(C(=O)NCc1cccnc1)N1C(=O)c2ccccc2C1=O (stereo unspecified)	0	0	0	0	0	0
CC1CC(N(C(=O)c2ccco2)c2ccccc2)c2ccccc2N1 (stereo unspecified)	0	0	0	0	-4.3	0
COc1ccc(-c2cc(=O)oc3c(C)c(O)c(CN(C)C)cc23)cc1	0	38.9	0	0	0	0
NC(=O)c1nsc(C(=O)N(CC(=O)NCc2ccco2)c2ccccc2F)c1N	0	0	24	0	0	0
CCOc1ccc2nc(SCC(=O)Nc3ccc4c(c3)OCCO4)[nH]c2c1	0	0	0	0	0	0
O=C(c1ccco1)N1CCN(C(=O)c2ccc(COc3ccc(Cl)cc3Cl)o2)CC1	0	0	0	0	-5.8	0
O=C(CNC(=O)c1ccc(Cl)cc1Cl)NCCCn1ccnc1	0	0	0	0	0	0
CCc1ccc2[nH]c(=O)c(CN(Cc3ccccc3)C(=O)Nc3ccccc3OC)cc2c1	0	0	0	0	-4.3	0
CCOC(=O)c1ccc(NC(=O)CCOc2ccccc2)cc1	0	0	0	0	0	0
Cc1cccc(C(C#N)c2nc3ccccc3nc2C(F)(F)F)c1 (stereo unspecified)	0	0	0	0	0	0
CCCCn1c(-c2ccncc2)nc2c1c(=O)[nH]c(=O)n2CC(C)C	0	0	0	0	3.06	0
O=C(Cc1cccs1)N(Cc1ccco1)C1(C(=O)NC2CCCCC2)CCCCC1	0	0	0	-4.2	-7.1	0
O=C(Cn1nnc(-c2ccccc2Cl)n1)NCc1ccc2c(c1)OCO2	0	0	0	0	0	0
S=C(NCc1ccco1)N1CCN(Cc2ccc(Cl)cc2Cl)CC1	0	0	0	0	-3.64	0
O=C1NC(=S)S/C1=C\c1ccc(SCc2ccco2)o1	-	-	-	0	-	-
C=C(C)COc1ccc(-c2[nH]ncc2Oc2ccccc2OC)c(O)c1	0	0	0	-3.62	0	0
O=S(=O)(c1ccccc1)c1cnn(-c2ccccc2)c1-c1ccc(F)cc1	0	0	0	0	-5.8	0
Cn1c(Oc2ccccc2NCc2cccc(Br)c2)cc(=O)n(C)c1=O	0	0	0	0	-8.1	0
COc1ccc(S(=O)(=O)NCCSCc2ccco2)cc1Cl	0	0	0	0	-6	0
CCN(CC)C(=O)CC(c1ccc(F)cc1)c1ccco1 (stereo unspecified)	0	0	0	0	0	0
CCN1C(=O)c2cccc3c(S(=O)(=O)NCc4cccnc4)ccc1c23	0	0	0	0	0	0
CCc1nnc(NC(=O)CSc2nnc(-c3c[nH]c4ccccc34)n2CCOC)s1	0	0	0	0	0	0
O=C(Nc1nc2c(ccc3ccccc32)s1)c1ccco1	0	0	0	-3.3	0	0
CC1CCCC(N2CCN(C(=O)c3cccc(F)c3)CC2)C1 (stereo unspecified)	0	0	0	0	0	0
SMILES	PLK1 inh	Rev-RRE block	FAK blocker	PTK2B oligo ant	Cav32 inh	PLK1 PBD inh
Cc1ccccc1NC(=O)C1(NC(=O)c2cccc(N3C(=O)CSC3c3ccccc3)c2)CCCCC1 (stereo unspecified)	0	0	0	0	-10	0
Cc1ccc(S(=O)(=O)NC(CN2CCOCC2)=NCCNS(=O)(=O)c2ccccc2)cc1	0	0	0	0	0	0
Cc1cc(NC(=O)c2ccco2)ncc1NC(=O)CCc1ccccc1	0	0	0	0	0	0
COc1cc2c(cc1OC)CN(CC(=O)Nc1ccccc1C#N)CC2	0	0	0	0	0	0
COc1ccc(NC(=O)C2CCN(c3cc(C)nc(-c4ccccc4)n3)CC2)cc1	0	0	0	0	-5.94	0
Cc1c(CN(C)C(=O)c2sc3cc(Cl)ccc3c2Cl)cnn1C	0	0	0	0	0	0
CC(C)CNS(=O)(=O)c1ccc(CCC(=O)Nc2cc(Cl)ccc2Oc2ccccc2)cc1	0	0	0	0	-6.16	0
Cc1sc2nc(CSc3nnc(Cc4cccs4)n3C3CCCCC3)[nH]c(=O)c2c1C	0	55.8	0	0	0	0
CCCn1c(-c2cccnc2Cl)nc2cc(Cl)c(Cl)cc21	0	0	0	-3.68	0	0
COC(=O)CN=C1OC(=O)N2C(=O)C3=C4[C@@H](C[C@H]5C(=O)N(c6ccccc6)C(=O)[C@H]5[C@H]4[C@@]12Cc1ccccc1)[C@H]1C(=O)N(c2ccccc2)C(=O)[C@H]1[C@H]3C	-	-	-	-	0	-
Cc1ccc(CS/C(Nc2ccccc2C)=C(\C#N)C(=O)NCc2ccco2)c(C)c1	0	0	0	0	0	0
CCCNS(=O)(=O)c1ccc(CCC(=O)Nc2cc(Cl)ccc2Oc2ccccc2)cc1	0	0	0	0	-6.98	0
Cc1ccc(CN(C#N)c2nc(C)cc(C)n2)cc1	0	0	0	0	0	0
CCOc1ccc(-n2c(-c3ccccc3)nnc2-c2ccccc2)cc1	-	-	-	0	-	-
O=C(O)c1cccc(NC(=S)NC(=O)C(c2ccccc2)c2ccccc2)c1	0	0	0	0	0	0
Cc1cccc(NS(=O)(=O)c2ccc(C)c(C(=O)OCC(=O)Nc3cc(C)on3)c2)c1	0	0	0	-3.8	0	0
Cc1cc(-c2cc(-c3ccccc3)on2)nc(NCC2CC2)n1	-	-	-	-	0	-
CCN1CC2=C(OC(N)=C(C#N)C2c2cccs2)/C(=C\c2cccs2)C1 (stereo unspecified)	0	0	0	0	-3.46	0
Cc1nc2cc(-c3ccsc3-n3c(C)ccc3C)[nH]n2c(=O)c1Cl	0	0	0	0	-4.7	0
COc1ccccc1NS(=O)(=O)c1cccc(C(=O)OCC(=O)Nc2cc(C)on2)c1	0	0	0	0	-4.8	0
COc1ccc(CCC(=O)Nc2cc(Cl)ccc2OC)cc1	0	0	0	0	0	0
CC1CN(C2CCN(C(=O)c3ccccc3)CC2)CC(C)O1 (stereo unspecified)	-	-	-	0	0	-
CCN1CCN(c2c(C(=O)c3ccc(OC)cc3)cnc3ccccc23)CC1	-	-	-	-	0	-
COc1cc(C(=O)NCc2nnc(SCC(=O)N3CCc4ccccc43)o2)cc(OC)c1OC	0	0	0	0	-	0
CCOC(=O)c1c(NC(=O)CSc2nnc(Cc3ccccc3)o2)sc(C)c1C	0	0	0	0	-4.5	0
COc1cc2c(cc1OC)-c1nnc(-c3ccco3)n1C1(CCCC1)C2	0	0	0	0	0	0
Clc1ccc(CSc2nccn2Cc2ccccc2)cc1	0	0	0	0	-5.05	0
O=C1c2ccccc2NC(c2c(Cl)cccc2Cl)N1Cc1ccccc1 (stereo unspecified)	0	0	0	0	-11	0
